Source: PubChem BioAssay
Compounds with a hit are over-represented: about 3.5% of the library has one in this group of screens.
Apaf1 inhib: inhibitors of human Apaf-1 apoptosome. reconstituted apoptosome caspase-3 activity, DEVD-Rh110 fluorescence. inhibition, % at 20 µM. AID 489030. 330,000 compounds, 0.71% hits; active means inhibition of at least 40% at 20 µM;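 further: plate controls were DMSO wells for no effect and DEVD-CHO caspase inhibitor wells for full effect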
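Assay system – apoptosome proteins · Medium – Hepes buffer, pH 7.5 · Also added – cytochrome c with DEVD-Rh110 · Timing – 30 min compound preincubation, 50 min activation, room temperature · Detection – Rh110 fluorescence, excitation 480 nm, emission 540 nm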
PAFAH2 inh: inhibitors of human PAFAH2 | inhibition, % at 3.39 µM | 340,000 compounds, 0.99% hits | Q99487 | recombinant PAFAH2, FP-rhodamine activity probe, fluorescence polarization;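 active means inhibition above the mean over all tested compounds plus 3 SD, cut at about 30% in these data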;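 further: inhibitors block probe labeling of enzyme so polarization drops; 0% = enzyme with DMSO and 100% = wells lacking PAFAH2 protein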
PAFAH1B3 FP inh: PAFAH1B3 (human) inhibition. 340,000 compounds, 0.28% hits. AID 492972. recombinant PAFAH1B3, FP-rhodamine probe, fluorescence polarization. inhibition, % at 3.39 µM. Q15102;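 active means inhibition above the screen-wide average of all tested compounds plus 3 SD, cut at about 25% in these data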;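 further: 0% = enzyme with DMSO only and 100% = wells lacking PAFAH1B3 protein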
pPAFAH inh: pPAFAH (human) enzyme inhibition; recombinant pPAFAH, FP-rhodamine probe fluorescence polarization; Q13093; 330,000 compounds, 1.5% hits; inhibition, % at 3.39 µM;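 active means inhibition above the mean inhibition across the screen plus 3 SD, cut at about 25% in these data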;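 further: inhibitors block binding of the rhodamine activity-based probe so polarization drops; 0% = enzyme with DMSO and 100% = wells lacking pPAFAH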
Target sequence (Q13093 whole entry, looked up): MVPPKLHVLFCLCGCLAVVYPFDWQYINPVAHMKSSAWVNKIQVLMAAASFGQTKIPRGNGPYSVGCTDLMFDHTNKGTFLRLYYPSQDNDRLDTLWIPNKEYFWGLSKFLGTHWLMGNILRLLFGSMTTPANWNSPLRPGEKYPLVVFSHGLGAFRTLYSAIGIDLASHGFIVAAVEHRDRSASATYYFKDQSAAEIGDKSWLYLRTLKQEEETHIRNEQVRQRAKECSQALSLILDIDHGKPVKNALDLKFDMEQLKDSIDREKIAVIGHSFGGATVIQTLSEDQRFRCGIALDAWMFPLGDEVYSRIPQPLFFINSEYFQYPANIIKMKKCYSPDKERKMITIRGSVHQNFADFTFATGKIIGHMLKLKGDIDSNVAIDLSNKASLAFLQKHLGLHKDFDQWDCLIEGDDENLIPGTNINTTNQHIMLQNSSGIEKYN
PREPL inhibitor: inhibitors of human prolyl oligopeptidase-like enzyme PREPL; Q4J6C6; recombinant PREPL, fluorescence polarization activity-based probe; inhibition, % at 5.96 µM; 320,000 compounds, 0.68% hits; AID 2751;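 further: 0% = enzyme with DMSO and 100% = wells lacking enzyme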
PAFAH1B2 FP inh: inhibitors of human PAFAH1B2; P68402; recombinant PAFAH1B2, FP-rhodamine activity probe, fluorescence polarization; inhibition, % at 3.39 µM; 340,000 compounds, 1.2% hits;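 active means inhibition above the mean of all tested compounds plus 3 SD, cut at about 24% in these data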;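 further: 0% = enzyme with DMSO and 100% = wells lacking PAFAH1B2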
PREPL confirm: human PREPL inhibition, confirmation; inhibition, % at 5.96 µM; recombinant PREPL, fluorescence polarization activity probe; shares compounds with PREPL inhibitor; AID 2803; 2,000 compounds, 67% hits;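 further: 0% = protein with DMSO and 100% = wells lacking protein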
* marks the source's active call; other numbers are inactive results; x = no result given. Unless noted, no stated cut-off is given here; in the data, active means inhibition above about 43%; inactive means the rest.

SMILES	Apaf1 inhib	PAFAH2 inh	PAFAH1B3 FP inh	pPAFAH inh	PREPL inhibitor	PAFAH1B2 FP inh	PREPL confirm
O=C(Nc1ccccc1N1CCCC1)c1cccc(-c2cc3ccccc3oc2=O)c1	22	5	6	10	45*	-3	32
CCN(C(=O)CN1CCN(S(=O)(=O)c2cc(Cl)ccc2Cl)CC1)c1c(N)n(Cc2ccccc2)c(=O)[nH]c1=O	4	0	4	3	64*	3	61*
Cc1ccsc1C(=O)Nc1ccc(F)c([N+](=O)[O-])c1	3	11	1	8	45*	-1	38
Cc1cc(=O)oc(C)c1C(=O)O	-17	-3	5	9	5	-1	x
CN1CCN(CCCNC(=O)c2ccc3c(c2)N(Cc2ccc(F)cc2)CCS3)CC1	25	3	7	6	44*	4	36
COc1cc(/C=N/NC(=O)c2ccc(Cn3cc([N+](=O)[O-])cn3)o2)cc(Br)c1O	0	7	11	10	5	3	x
Cc1cc(C(=O)NNC(=O)CN2C(=O)NC3(CCCCC3)C2=O)c(C)o1	-4	-3	6	3	5	1	x
COc1ccc(/C=N\NC(=O)c2cc(O)c(O)c(O)c2)cc1CN1CCN(c2ccc(F)cc2)CC1	x	-6	13	30*	54*	-6	20
CCOc1ccc(-c2cccc(NS(=O)(=O)c3cc([N+](=O)[O-])ccc3Cl)c2)nn1	5	5	-5	8	5	9	x
CCCNC(=O)c1ccc(N2CCC3(CC2)CC(c2ccccc2)=NO3)c(NC(=O)c2ccco2)c1	16	-9	2	-12	8	-4	x
CCn1c(C)nc2cc(C(=O)N/N=C/c3cccc(O)c3O)ccc21	-5	17	12	8	45*	7	39
COc1cc(/C=C2/NC(=O)NC2=O)ccc1OCC(=O)Nc1ccc(F)cc1	-3	1	6	14	87*	5	10
CC1CCN(S(=O)(=O)c2ccc(Br)s2)CC1	-1	-7	-1	-1	8	29*	x
Cn1ccnc1SCc1ccc(Cl)cc1Cl	10	-2	-6	-8	7	2	x
CC(=O)CCC(=O)N1CCCC(CNC(=O)c2ccc(-c3ccccc3)cc2)C1 (centres undefined)	-13	-7	3	5	43*	8	35
C#CCOCCOCCOCCNc1nc(N2CCN(C(=O)C(Cc3ccc(O)cc3)n3cc(C(N)CC(C)C)nn3)CC2)nc(N2CCN(C(=O)C(Cc3cc4ccccc4[nH]3)n3cc(C(N)C(C)CC)nn3)CC2)n1 (centres undefined)	20	x	x	-3	51*	x	51*
Cc1nnc2ccc(-c3ccc(NS(=O)(=O)c4ccc(F)cc4F)cc3)nn12	-19	1	4	11	-1	1	x
COc1ccc(N2CCN(C(=O)c3ccc(Cn4c(=S)[nH]c5ccc(N6CCOCC6)cc5c4=O)cc3)CC2)cc1	20	-2	4	9	45*	-1	45*
Cn1cccc1/C=C1\SC(=Nc2ccccc2)NC1=O	1	4	6	14	14	4	x
COc1ccc(NC(=O)N(CCN2CCCC2)Cc2cc3cc(OC)c(OC)cc3[nH]c2=O)cc1	-3	-1	-7	6	58*	0	18
COCCn1c(C23CC4CC(CC(C4)C2)C3)n[nH]c1=S	8	5	7	5	-8	5	x
CCN(CC)CCNc1ccc(CO)c2sc3ccccc3c(=O)c12	7	5	3	-2	45*	-4	58*
Cc1ccc2[nH]c3c(c2c1)CCc1cn[nH]c1-3	20	1	1	18	47*	6	25
